{"source": "ChEMBL document CHEMBL4325822", "about": "“Discovery of a tetrazolyl β-carboline with in vitro and in vivo osteoprotective activity under estrogen-deficient conditions” (Medchemcomm, 2018)", "key": {"Calvarial osteoblast [1]": {"test_system": "Calvarial osteoblast", "experiment": "Increase in Runx2 protein expression in Sprague-Dawley rat calvarial osteoblasts at 100 pM after 48 hrs by Western blot analysis", "type": "functional, cell-based", "procedure,_shortened": "(§1)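 Rat calvarial osteoblasts (pooled 1–2-day pups, collagenase/dispase digests) at 60–70% confluence treated 48 h. Whole-cell lysates immunoblotted with primary antibody overnight at 4 °C, then HRP secondary, with ECL detection. Densitometry gives fold change normalized to β-actin versus untreated cells. Mean ± SEM of three independent experiments.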"}, "Calvarial osteoblast [2]": {"test_system": "Calvarial osteoblast", "experiment": "Increase in OCN protein expression in Sprague-Dawley rat calvarial osteoblasts at 100 pM after 48 hrs by Western blot analysis", "type": "functional, cell-based", "procedure,_shortened": "as §1"}, "Calvarial osteoblast [3]": {"test_system": "Calvarial osteoblast", "experiment": "Induction of osteoblast proliferation in Sprague-Dawley rat calvarial osteoblasts at 0.000001 to 1 uM after 48 hrs BrdU incorporation assay", "type": "functional, cell-based", "procedure,_shortened": "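2 × 10³ cells/well in duplicate plates, one for cell number and one for BrdU. Cells treated 48 h in differentiation medium, then BrdU added for a further 24 h. Fixed cells get anti-BrdU (1 h RT), then peroxidase secondary (30 min), TMB (30 min, dark), stop, read at 450 nm. Result given as BrdU(+) osteoblasts, % of total.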"}, "Calvarial osteoblast [4]": {"test_system": "Calvarial osteoblast", "experiment": "Antioxidant activity in Sprague-Dawley rat calvarial osteoblasts assessed as inhibition of TNFalpha-induced intracellular ROS production at 100 pM after 24 hrs by DCFH-DA staining based fluorescence assay", "type": "functional, cell-based", "procedure,_shortened": "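Primary rat calvarial osteoblasts were treated 24 h, then washed twice with serum-free medium. DCFH-DA (10 µg·mL⁻¹) was added in medium with 2% serum, followed by 30 min in the dark. Fluorescence was read at Ex 485/Em 535 nm.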"}, "[5]": {"experiment": "Antioxidant activity assessed as DPPH radical scavenging activity at 500 ug/ml after 30 mins by spectrophotometric method relative to control", "type": "functional", "procedure,_shortened": "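The compound was serially diluted from 1000 to 1.95 µg·ml⁻¹ and mixed 1:1 with DPPH in methanol. After 30 min at room temperature, absorbance was read at 517 nm. Scavenging (%) = [(Abc − Abs)/Abc] × 100, where Abc is DPPH without compound.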"}, "[6]": {"experiment": "Antioxidant activity assessed as SNP-induced nitric oxide free radical scavenging activity at 250 ug/ml after 150 mins by Griess reagent based method relative to control", "type": "functional", "procedure,_shortened": "(§2)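 Serial dilutions (1000 to 1.95 µg·ml⁻¹) were mixed with sodium nitroprusside (10 mM) and incubated 150 min. An equal volume of Griess reagent was added, and absorbance was read at 546 nm. Percentage scavenging was calculated relative to the control without compound.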"}, "[7]": {"experiment": "Antioxidant activity assessed as SNP-induced nitric oxide free radical scavenging activity at 500 ug/ml after 150 mins by Griess reagent based method relative to control", "type": "functional", "procedure,_shortened": "as §2"}, "[8]": {"experiment": "Antioxidant activity assessed as SNP-induced nitric oxide free radical scavenging activity at 1000 ug/ml after 150 mins by Griess reagent based method relative to control", "type": "functional", "procedure,_shortened": "as §2"}, "Rattus norvegicus [9]": {"test_system": "Rattus norvegicus", "experiment": "Antiosteoporotic activity in Sprague-Dawley rat model of OVX-induced bone loss assessed as mineral apposition rate at 1 mg/kg, po via gavage for 12 weeks by microcomputed tomographic analysis (reference value: 0.169 +/- 0.004 umeter/day)", "type": "functional", "procedure,_shortened": "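Female Sprague-Dawley rats, 10-12 weeks old, ten per group, were ovariectomized and left 12 weeks for osteopenia. They were then dosed once daily by oral gavage for 12 weeks in 1% gum acacia vehicle. The estradiol arm received 100 µg·kg⁻¹ subcutaneously five days a week. Tetracycline and calcein were given intraperitoneally at 20 mg·kg⁻¹ each. Femur cross-sections (50 µm) were imaged by fluorescence microscopy for MAR and BFR.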"}, "Rattus norvegicus [10]": {"test_system": "Rattus norvegicus", "experiment": "Antiosteoporotic activity in Sprague-Dawley rat model of OVX-induced bone loss assessed as decrease in serum CTX level at 1 to 5 mg/kg, po via gavage for 12 weeks by ELISA", "type": "functional, organism-based", "procedure,_shortened": "(§3)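 Ovariectomy model as above: 12 weeks of osteopenia, then 12 weeks of daily gavage or subcutaneous estradiol. Serum was separated at autopsy, and CTX and PINP were measured by ELISA kits.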"}, "Rattus norvegicus [11]": {"test_system": "Rattus norvegicus", "experiment": "Antiosteoporotic activity in Sprague-Dawley rat model of OVX-induced bone loss assessed as increase in serum PINP level at 1 to 5 mg/kg, po via gavage for 12 weeks by ELISA", "type": "functional, organism-based", "procedure,_shortened": "as §3"}, "Rattus norvegicus [12]": {"test_system": "Rattus norvegicus", "experiment": "Upregulation of type-1 collagen mRNA expression in femur bone of Sprague-Dawley rat model of OVX-induced bone loss at 1 to 5 mg/kg, po via gavage for 12 weeks by qPCR analysis", "type": "functional, organism-based", "procedure,_shortened": "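Ovariectomized female SD rats, osteopenic after 12 weeks, dosed orally once daily for 12 weeks (1.0 or 5.0 mg·kg⁻¹·day⁻¹, 1% gum acacia vehicle); sham and OVX vehicle groups included. Femurs collected at sacrifice for qRT-PCR, analysed by the ΔΔCT method.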"}, "[13]": {"experiment": "Toxicity in Sprague-Dawley rat model of OVX-induced bone loss assessed as uterine weight at 5 mg/kg, po via gavage for 12 weeks (reference value: 0.12 +/- 0.02 g)", "type": "organism-based", "details": "in vivo, 2016 h"}, "[14]": {"experiment": "Toxicity in Sprague-Dawley rat model of OVX-induced bone loss assessed as luminal area at 5 mg/kg, po via gavage for 12 weeks (reference value: 0.01 +/- 0.0004 mm2)", "type": "organism-based", "details": "in vivo, 2016 h"}}, "note": "Calls of active or inactive are those of the source. No cut-off for these calls is given here."}
{"smiles": "CCOC(=O)c1cc2c([nH]c3ccccc32)c(C(c2nnnn2C(C)(C)C)N2CCN(C)CC2)n1", "note": "(centres undefined)", "values": [{"measurement": "Activity", "setting": "Calvarial osteoblast [1]", "result": "Active"}, {"measurement": "Activity", "setting": "Calvarial osteoblast [2]", "result": "Active"}, {"measurement": "Activity", "setting": "Calvarial osteoblast [3]", "result": "Active"}, {"measurement": "inhibition", "setting": "Calvarial osteoblast [4]", "result": "Active"}, {"measurement": "Activity", "setting": "[5]", "result": 43.5, "unit": "%"}, {"measurement": "Activity", "setting": "[6]", "result": 30.7, "unit": "%"}, {"measurement": "Activity", "setting": "[7]", "result": 31.4, "unit": "%"}, {"measurement": "Activity", "setting": "[8]", "result": 19.3, "unit": "%"}, {"measurement": "Activity", "setting": "Rattus norvegicus [9]", "result": 1.062, "unit": "micrometer/day"}, {"measurement": "Activity", "setting": "Rattus norvegicus [10]", "result": "Active"}, {"measurement": "Activity", "setting": "Rattus norvegicus [11]", "result": "Active"}, {"measurement": "Activity", "setting": "Rattus norvegicus [12]", "result": "Active"}, {"measurement": "Activity", "setting": "[13]", "result": 0.12, "unit": "g"}, {"measurement": "Activity", "setting": "[14]", "result": 0.012, "unit": "mm2"}]}
